Reference: ChEMBL document CHEMBL1131241, “Cyclic HIV protease inhibitors: design and synthesis of orally bioavailable, pyrazole P2/P2' cyclic ureas with improved potency” (J Med Chem, 1998)

Legend:
[1] = tested on: MT2; test: Concentration which reduced the concentration of HIV viral RNA by 90% from the level measured in an untreated infected culture; format: functional; details: Homo sapiens
Procedure, shortened: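 MT-2 cells infected with HIV-1 RF. Uninfected cells preincubated 30 min with serial dilutions of compound in culture medium, then virus added; cultured 3 days at 37 °C, 5% CO₂. Lysed cells assayed for HIV RNA by microtiter plate hybridization. IC90 = concentration lowering viral RNA 90% versus untreated infected culture.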

[2] = Bioavailability as maximal plasma concentration in rats after 10 mg/kg oral dose; format: ADME, organism-based; design: dose 10 mg/kg, route oral; details: rat
[3] = tested on: MT2; test: Cytotoxicity was determined by 50% reduction in the number of viable MT2 cells with HIV-1RF; format: functional; details: Homo sapiens, read-out: TC50 (the source's name)
Procedure, shortened: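 TC50 taken as concentration giving 50% fewer viable cells, with viability read by tetrazolium dye metabolism.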

[4] = target: Human immunodeficiency virus type 1 protease (Human immunodeficiency virus 1, UniProt Q72874); test: Inhibition of HIV protease, measured by assaying the cleavage of a fluorescent peptide substrate using HPLC
[5] = Bioavailability as maximal plasma concentration in dogs after 2.5 mg/kg oral dose; format: ADME, organism-based, Canis lupus familiaris; design: dose 2.5 mg/kg, route oral; details: dog

Compound | Cmax [2] [µM] | Cmax [5] [µM] | IC90 [1] [nM] | CC50 [3] [nM] | Ki [4] [nM]
CC(=O)c1cccc(CN2C(=O)N(Cc3cccc(C(C)=O)c3)[C@H](Cc3ccccc3)[C@H](O)[C@@H](O)[C@H]2Cc2ccccc2)c1 | 0.5 |  | 39 | 20000 | 0.06
O=C1N(Cc2cccc(-c3c[nH]cn3)c2)[C@H](Cc2ccccc2)[C@H](O)[C@@H](O)[C@@H](Cc2ccccc2)N1Cc1cccc(-c2c[nH]cn2)c1 | < 0.042 |  | 84 | 8800 | 0.19
CCC(=O)c1cccc(CN2C(=O)N(Cc3cccc(C(=O)CC)c3)[C@H](Cc3ccccc3)[C@H](O)[C@@H](O)[C@H]2Cc2ccccc2)c1 |  |  | 142 | > 80000 | 0.21
O=C1N(Cc2cccc(C(=O)C(F)(F)F)c2)[C@H](Cc2ccccc2)[C@H](O)[C@@H](O)[C@@H](Cc2ccccc2)N1Cc1cccc(C(=O)C(F)(F)F)c1 |  |  | 33 | 5400 | 0.037
CCC/C(=N/O)c1cccc(CN2C(=O)N(Cc3cccc(/C(CCC)=N/O)c3)[C@H](Cc3ccccc3)[C@H](O)[C@@H](O)[C@H]2Cc2ccccc2)c1 |  |  | 64 | 3700 | 0.031
O=C1N(Cc2cccc(-c3nc[nH]n3)c2)[C@H](Cc2ccccc2)[C@H](O)[C@@H](O)[C@@H](Cc2ccccc2)N1Cc1cccc(-c2nc[nH]n2)c1 |  |  | 128 | 53000 | 0.052
O=C1N(Cc2cccc(/C(=N/O)C(F)(F)F)c2)[C@H](Cc2ccccc2)[C@H](O)[C@@H](O)[C@@H](Cc2ccccc2)N1Cc1cccc(/C(=N\O)C(F)(F)F)c1 |  |  | 714 | 14000 | 3.9
O=Cc1cccc(CN2C(=O)N(Cc3cccc(C=O)c3)[C@H](Cc3ccccc3)[C@H](O)[C@@H](O)[C@H]2Cc2ccccc2)c1 | 0.26 |  | 36 | 19000 | 0.44
O=C1N(Cc2cccc(-c3nnn[nH]3)c2)[C@H](Cc2ccccc2)[C@H](O)[C@@H](O)[C@@H](Cc2ccccc2)N1Cc1cccc(-c2nnn[nH]2)c1 |  |  | > 70000 | 78000 | 6.6
CC/C(=N/O)c1cccc(CN2C(=O)N(Cc3cccc(/C(CC)=N/O)c3)[C@H](Cc3ccccc3)[C@H](O)[C@@H](O)[C@H]2Cc2ccccc2)c1 |  |  | 7 | 5000 | 0.031
CC(C)(C)C(=O)c1cccc(CN2C(=O)N(Cc3cccc(C(=O)C(C)(C)C)c3)[C@H](Cc3ccccc3)[C@H](O)[C@@H](O)[C@H]2Cc2ccccc2)c1 |  |  |  |  | 3.6
CCCC(=O)c1cccc(CN2C(=O)N(Cc3cccc(C(=O)CCC)c3)[C@H](Cc3ccccc3)[C@H](O)[C@@H](O)[C@H]2Cc2ccccc2)c1 |  |  | 1440 | > 77000 | 1.4
O=C1N(Cc2cccc(-c3cn[nH]c3)c2)[C@H](Cc2ccccc2)[C@H](O)[C@@H](O)[C@@H](Cc2ccccc2)N1Cc1cccc(-c2cn[nH]c2)c1 | 0.075 |  | 32 | 1400 | 0.62
O=C(NCCN1CCOCC1)c1cccc(CN2C(=O)N(Cc3cccc(-c4cc[nH]n4)c3)[C@H](Cc3ccccc3)[C@H](O)[C@@H](O)[C@H]2Cc2ccccc2)c1 |  |  | 128 | 43000 | 0.052
O=C1N(Cc2cccc(/C=N\O)c2)[C@H](Cc2ccccc2)[C@H](O)[C@@H](O)[C@@H](Cc2ccccc2)N1Cc1cccc(/C=N/O)c1 | 0.3 |  | 5 | 16000 | 0.01
O=C1N(Cc2cccc(-c3cc[nH]n3)c2)[C@H](Cc2ccccc2)[C@H](O)[C@@H](O)[C@@H](Cc2ccccc2)N1Cc1cccc(-c2cc[nH]n2)c1 | 0.068 |  | 20 | 4200 | 0.027
C/C(=N/O)c1cccc(CN2C(=O)N(Cc3cccc(/C(C)=N/O)c3)[C@H](Cc3ccccc3)[C@H](O)[C@@H](O)[C@H]2Cc2ccccc2)c1 | 0.06 |  | 2 | 81000 | 0.018
O=C1N(Cc2cccc(-c3ncc[nH]3)c2)[C@H](Cc2ccccc2)[C@H](O)[C@@H](O)[C@@H](Cc2ccccc2)N1Cc1cccc(-c2ncc[nH]2)c1 |  |  | 234 | 78000 | 0.16
O=C1N(Cc2cccc(-c3c[nH]nn3)c2)[C@H](Cc2ccccc2)[C@H](O)[C@@H](O)[C@@H](Cc2ccccc2)N1Cc1cccc(-c2c[nH]nn2)c1 |  |  | 94 | 47000 | 0.17
O=C1N(Cc2cccnc2)[C@H](Cc2ccccc2)[C@H](O)[C@@H](O)[C@@H](Cc2ccccc2)N1Cc1cccc(-c2cc[nH]n2)c1 |  |  | 94 | 6300 | 0.17
O=C1N(Cc2ccc(O)cc2)[C@H](Cc2ccccc2)[C@H](O)[C@@H](O)[C@@H](Cc2ccccc2)N1Cc1cccc(-c2cc[nH]n2)c1 |  |  | 30 | 4800 | 0.021
COC(=O)c1cccc(CN2C(=O)N(Cc3cccc(-c4cc[nH]n4)c3)[C@H](Cc3ccccc3)[C@H](O)[C@@H](O)[C@H]2Cc2ccccc2)c1 | 0.32 |  | 32 | 5700 | 0.14

The next lines start with results.

Cmax [2] [µM] | Cmax [5] [µM] | Compound | IC90 [1] [nM] | CC50 [3] [nM] | Ki [4] [nM]
0.78 |  | O=C1N[C@H](Cc2ccccc2)[C@H](O)[C@@H](O)[C@@H](Cc2ccccc2)N1Cc1cccc(-c2cc[nH]n2)c1 | 67 | 21000 | 0.26
0.11 |  | O=C1N(Cc2cccc(CO)c2)[C@H](Cc2ccccc2)[C@H](O)[C@@H](O)[C@@H](Cc2ccccc2)N1Cc1cccc(-c2cc[nH]n2)c1 | 234 | 20000 | 0.16
 | 0.85 | Nc1cccc(CN2C(=O)N(Cc3cccc(-c4cc[nH]n4)c3)[C@H](Cc3ccccc3)[C@H](O)[C@@H](O)[C@H]2Cc2ccccc2)c1 | 27 | 6800 | 0.035
2.25 |  | Nc1cccc(CN2C(=O)N(Cc3cccc(N)c3)[C@H](Cc3ccccc3)[C@H](O)[C@@H](O)[C@H]2Cc2ccccc2)c1 [MOZENAVIR] |  |  | 
